Calls of active or inactive are those of the source. The rule behind the calls is not given here.
Experiments:
Mus musculus = test: Inhibition of FLT3-ITD mutant in human MV4-11 cells xenografted in NOD-SCID mouse assessed as inhibition of STAT5 phosphorylation at 10 mg/kg/day, po after 3 days by immunostaining method relative to vehicle-treated control; type: functional, organism-based
In short: (§1)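 Mice (NOD-SCID) bearing sc MV4-11 tumors given 10 mg/kg/d by oral gavage. Tumors removed after 2–4 days and formalin-fixed. Sections immunostained for Ki67 (proliferation) or p-STAT5, or TUNEL-stained (apoptosis). Imaged by light microscopy and compared with vehicle group.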

MV4-11 [1] = test: Induction of apoptosis in FLT3-ITD-positive human MV4-11 cells xenografted in NOD-SCID mouse assessed as increase in apoptotic cells at 10 mg/kg/day, po by TUNEL assay; type: functional, organism-based; settings: TDE = time-dependent effect; in short: as §1
MV4-11 [2] = test: Antitumor activity against FLT3-ITD-positive human MV4-11 cells xenografted in NOD-SCID mouse assessed as tumor growth inhibition at 3 mg/kg/day, po administered 18 days measured every 3 days for 18 days; type: functional, organism-based
In short: (§2)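 NOD-SCID mice (5–6 weeks) implanted sc with 1 × 10⁸/mL MV4-11 cells (100 μL) in serum-free medium. Grouped at 300–500 mm³, six per group, then dosed orally once daily for 18 days. Vehicle was 12.5% castor oil, 12.5% ethanol, 75% water. Tumor volume = long × short²/2, measured every 3 d.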

MV4-11 [3] = test: Antitumor activity against FLT3-ITD-positive human MV4-11 cells xenografted in NOD-SCID mouse assessed as tumor regression at 10 mg/kg/day, po administered 18 days measured every 3 days for 18 days; type: functional, organism-based; in short: as §2
MV4-11 [4] = test: Antitumor activity against human MV4-11 cells xenografted in mouse at 5 mg/kg/day, po after 18 days; type: functional, organism-based
In short: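 MV4-11 sc xenograft mice dosed daily by mouth once tumors reached about 400 mm³, three mice per group; tumor volume followed.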

MV4-11 [5] = test: Induction of apoptosis in human MV4-11 cells assessed as early apoptotic cells at 0.001 uM after 24 hrs by annexin V-FITC/propidium iodide staining-based FACS flow cytometric analysis (reference value: 1.61%); type: functional
MV4-11 [6] = test: Induction of apoptosis in human MV4-11 cells assessed as late apoptotic cells at 0.1 uM after 24 hrs by annexin V-FITC/propidium iodide staining-based FACS flow cytometric analysis (reference value: 4.28%); type: functional
DU-145 = test: Cytotoxicity against human DU145 cells assessed as growth inhibition after 72 hrs by MTT assay; settings: DU-145, 72 h
U-266 = test: Cytotoxicity against human U266 cells assessed as growth inhibition after 72 hrs by MTT assay; settings: U-266, 72 h
Bel-7402 = test: Cytotoxicity against human Bel7402 cells assessed as growth inhibition after 72 hrs by MTT assay; settings: Bel-7402, 72 h
TT = test: Cytotoxicity against human TT cells assessed as growth inhibition after 72 hrs by MTT assay
MCF7 = test: Cytotoxicity against human MCF7 cells assessed as growth inhibition after 72 hrs by MTT assay; settings: MCF7, 72 h
MDA-MB-468 = test: Cytotoxicity against human MDA-MB-468 cells assessed as growth inhibition after 72 hrs by MTT assay; settings: MDA-MB-468, 72 h
Jurkat = test: Cytotoxicity against human Jurkat cells assessed as growth inhibition after 72 hrs by MTT assay
[7] = target: Serine/threonine-protein kinase PAK 1 (Homo sapiens, UniProt Q13153); test: Inhibition of PAK1 (unknown origin)
Serine/threonine-protein kinase PAK 1, sequence (Q13153 whole entry): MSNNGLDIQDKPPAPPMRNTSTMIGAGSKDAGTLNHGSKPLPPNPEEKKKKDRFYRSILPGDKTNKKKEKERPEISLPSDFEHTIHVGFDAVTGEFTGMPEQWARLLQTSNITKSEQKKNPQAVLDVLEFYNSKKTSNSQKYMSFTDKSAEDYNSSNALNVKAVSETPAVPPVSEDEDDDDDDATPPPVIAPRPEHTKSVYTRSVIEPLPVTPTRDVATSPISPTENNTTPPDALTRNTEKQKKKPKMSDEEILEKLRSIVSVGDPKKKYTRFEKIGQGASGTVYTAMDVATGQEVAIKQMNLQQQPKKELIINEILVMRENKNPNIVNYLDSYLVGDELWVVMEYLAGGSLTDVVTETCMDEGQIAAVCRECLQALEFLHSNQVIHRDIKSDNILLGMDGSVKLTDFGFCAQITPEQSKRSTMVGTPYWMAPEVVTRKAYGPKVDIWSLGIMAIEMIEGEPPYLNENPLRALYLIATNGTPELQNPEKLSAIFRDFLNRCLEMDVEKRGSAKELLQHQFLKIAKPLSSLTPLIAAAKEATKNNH

[8] = target: Serine/threonine-protein kinase PLK1 (Homo sapiens, UniProt P53350); test: Inhibition of PLK1 (unknown origin)
Serine/threonine-protein kinase PLK1, sequence (P53350 whole entry): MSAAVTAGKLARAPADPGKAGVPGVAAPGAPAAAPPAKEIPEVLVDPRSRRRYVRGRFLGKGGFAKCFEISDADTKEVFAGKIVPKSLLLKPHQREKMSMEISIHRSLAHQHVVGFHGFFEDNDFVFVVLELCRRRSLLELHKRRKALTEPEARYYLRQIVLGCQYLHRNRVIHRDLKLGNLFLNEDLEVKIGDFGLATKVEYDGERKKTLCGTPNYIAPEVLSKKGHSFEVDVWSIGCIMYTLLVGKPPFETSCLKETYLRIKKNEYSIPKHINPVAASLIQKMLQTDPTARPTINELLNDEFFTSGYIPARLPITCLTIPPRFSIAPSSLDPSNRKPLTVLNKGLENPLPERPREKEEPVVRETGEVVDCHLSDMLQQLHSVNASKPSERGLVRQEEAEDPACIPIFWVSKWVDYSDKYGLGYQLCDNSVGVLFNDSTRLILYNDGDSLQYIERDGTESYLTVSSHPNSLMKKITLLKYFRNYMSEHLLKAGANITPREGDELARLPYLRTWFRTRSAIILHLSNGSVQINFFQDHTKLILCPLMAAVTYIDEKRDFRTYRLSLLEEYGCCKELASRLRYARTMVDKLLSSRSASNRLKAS

Aurora kinase B = Aurora kinase B (Homo sapiens, UniProt Q96GD4); test: Inhibition of aurora-B (unknown origin)
Aurora kinase B, sequence (Q96GD4 whole entry): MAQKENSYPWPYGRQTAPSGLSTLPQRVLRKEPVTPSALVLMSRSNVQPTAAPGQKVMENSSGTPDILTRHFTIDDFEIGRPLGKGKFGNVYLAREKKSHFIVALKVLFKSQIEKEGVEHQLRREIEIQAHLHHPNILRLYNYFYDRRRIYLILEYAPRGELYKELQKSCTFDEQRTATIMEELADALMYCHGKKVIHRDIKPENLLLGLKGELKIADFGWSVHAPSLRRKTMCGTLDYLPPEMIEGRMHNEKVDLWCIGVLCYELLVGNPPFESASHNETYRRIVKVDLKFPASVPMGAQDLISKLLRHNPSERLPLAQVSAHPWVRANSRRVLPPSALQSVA

Aurora kinase A = Aurora kinase A (Homo sapiens, UniProt O14965); test: Inhibition of aurora-A (unknown origin)
Aurora kinase A, sequence (O14965 whole entry): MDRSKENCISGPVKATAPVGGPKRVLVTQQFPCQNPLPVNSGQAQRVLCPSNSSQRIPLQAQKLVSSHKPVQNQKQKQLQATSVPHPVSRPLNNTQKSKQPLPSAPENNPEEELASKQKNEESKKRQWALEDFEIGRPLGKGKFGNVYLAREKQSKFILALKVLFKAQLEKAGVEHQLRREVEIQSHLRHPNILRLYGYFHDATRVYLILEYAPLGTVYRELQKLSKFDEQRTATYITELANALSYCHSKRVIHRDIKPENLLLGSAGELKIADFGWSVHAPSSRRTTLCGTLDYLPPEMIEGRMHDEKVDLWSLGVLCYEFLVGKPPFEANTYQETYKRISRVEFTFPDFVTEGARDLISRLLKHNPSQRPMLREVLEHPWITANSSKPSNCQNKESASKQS

[9] = target: Tyrosine-protein kinase SYK (Homo sapiens, UniProt P43405); test: Inhibition of SYK (unknown origin)
[10] = target: Serine/threonine-protein kinase pim-1 (Homo sapiens, UniProt P11309); test: Inhibition of Pim-1 (unknown origin)
Serine/threonine-protein kinase pim-1, sequence (P11309 whole entry): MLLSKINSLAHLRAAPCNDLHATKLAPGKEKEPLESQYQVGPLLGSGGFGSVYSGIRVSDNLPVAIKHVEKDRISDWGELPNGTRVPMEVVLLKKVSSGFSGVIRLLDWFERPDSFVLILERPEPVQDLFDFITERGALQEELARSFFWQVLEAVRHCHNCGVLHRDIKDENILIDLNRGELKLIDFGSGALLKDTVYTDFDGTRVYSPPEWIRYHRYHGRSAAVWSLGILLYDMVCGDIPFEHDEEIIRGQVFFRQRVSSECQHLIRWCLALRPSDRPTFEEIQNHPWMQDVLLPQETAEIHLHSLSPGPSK

[11] = target: Receptor tyrosine-protein kinase erbB-2 (Homo sapiens, UniProt P04626); test: Inhibition of ERBB2 (unknown origin)
In short: (§3)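 Single selected panel of recombinant human protein kinases, screened in vitro. The value reported is the IC50 against each kinase.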

[12] = target: Platelet-derived growth factor receptor beta (Homo sapiens, UniProt P09619); test: Inhibition of PDGFRbeta (unknown origin); in short: as §3
Platelet-derived growth factor receptor beta, sequence (P09619 whole entry): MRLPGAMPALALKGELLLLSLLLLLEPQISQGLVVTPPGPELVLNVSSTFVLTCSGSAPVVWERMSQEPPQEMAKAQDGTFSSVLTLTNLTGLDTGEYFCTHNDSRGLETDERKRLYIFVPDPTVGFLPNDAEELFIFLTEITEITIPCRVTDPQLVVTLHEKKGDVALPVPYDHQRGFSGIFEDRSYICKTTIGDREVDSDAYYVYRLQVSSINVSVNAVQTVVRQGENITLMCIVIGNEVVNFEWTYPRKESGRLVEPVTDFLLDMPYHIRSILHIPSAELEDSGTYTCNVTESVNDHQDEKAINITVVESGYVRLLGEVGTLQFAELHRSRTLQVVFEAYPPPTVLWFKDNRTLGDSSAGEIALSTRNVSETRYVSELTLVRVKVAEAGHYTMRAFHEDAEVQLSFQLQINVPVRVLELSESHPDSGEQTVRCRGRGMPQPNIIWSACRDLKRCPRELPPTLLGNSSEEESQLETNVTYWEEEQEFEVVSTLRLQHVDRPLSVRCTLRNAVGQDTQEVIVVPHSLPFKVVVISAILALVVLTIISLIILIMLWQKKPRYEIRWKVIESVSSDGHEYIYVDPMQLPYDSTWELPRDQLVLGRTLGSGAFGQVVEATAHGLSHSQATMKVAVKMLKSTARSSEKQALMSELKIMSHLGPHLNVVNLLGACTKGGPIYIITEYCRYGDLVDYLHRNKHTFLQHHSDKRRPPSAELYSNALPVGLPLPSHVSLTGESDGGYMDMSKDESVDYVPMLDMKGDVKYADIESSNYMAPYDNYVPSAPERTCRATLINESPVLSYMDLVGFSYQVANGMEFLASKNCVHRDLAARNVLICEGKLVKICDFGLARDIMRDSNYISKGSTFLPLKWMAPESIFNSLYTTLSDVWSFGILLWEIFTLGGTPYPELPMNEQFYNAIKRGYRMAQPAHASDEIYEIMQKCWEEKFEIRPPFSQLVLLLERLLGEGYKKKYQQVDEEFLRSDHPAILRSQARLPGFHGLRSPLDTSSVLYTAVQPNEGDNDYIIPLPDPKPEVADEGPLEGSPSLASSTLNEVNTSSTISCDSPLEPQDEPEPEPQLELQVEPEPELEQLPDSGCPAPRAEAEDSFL

[13] = target: Platelet-derived growth factor receptor alpha (Homo sapiens, UniProt P16234); test: Inhibition of PDGFRalpha (unknown origin)
[14] = target: Vascular endothelial growth factor receptor 2 (Danio rerio) (UniProt Q5GIT4); test: (§4) Inhibition of VEGFR2 in transgenic zebrafish embryo assessed as inhibition of intersegmental vessels formation measured 33 hrs post fertilization by fluorescence microscopic analysis
Vascular endothelial growth factor receptor 2 (Danio rerio), sequence (Q5GIT4 whole entry): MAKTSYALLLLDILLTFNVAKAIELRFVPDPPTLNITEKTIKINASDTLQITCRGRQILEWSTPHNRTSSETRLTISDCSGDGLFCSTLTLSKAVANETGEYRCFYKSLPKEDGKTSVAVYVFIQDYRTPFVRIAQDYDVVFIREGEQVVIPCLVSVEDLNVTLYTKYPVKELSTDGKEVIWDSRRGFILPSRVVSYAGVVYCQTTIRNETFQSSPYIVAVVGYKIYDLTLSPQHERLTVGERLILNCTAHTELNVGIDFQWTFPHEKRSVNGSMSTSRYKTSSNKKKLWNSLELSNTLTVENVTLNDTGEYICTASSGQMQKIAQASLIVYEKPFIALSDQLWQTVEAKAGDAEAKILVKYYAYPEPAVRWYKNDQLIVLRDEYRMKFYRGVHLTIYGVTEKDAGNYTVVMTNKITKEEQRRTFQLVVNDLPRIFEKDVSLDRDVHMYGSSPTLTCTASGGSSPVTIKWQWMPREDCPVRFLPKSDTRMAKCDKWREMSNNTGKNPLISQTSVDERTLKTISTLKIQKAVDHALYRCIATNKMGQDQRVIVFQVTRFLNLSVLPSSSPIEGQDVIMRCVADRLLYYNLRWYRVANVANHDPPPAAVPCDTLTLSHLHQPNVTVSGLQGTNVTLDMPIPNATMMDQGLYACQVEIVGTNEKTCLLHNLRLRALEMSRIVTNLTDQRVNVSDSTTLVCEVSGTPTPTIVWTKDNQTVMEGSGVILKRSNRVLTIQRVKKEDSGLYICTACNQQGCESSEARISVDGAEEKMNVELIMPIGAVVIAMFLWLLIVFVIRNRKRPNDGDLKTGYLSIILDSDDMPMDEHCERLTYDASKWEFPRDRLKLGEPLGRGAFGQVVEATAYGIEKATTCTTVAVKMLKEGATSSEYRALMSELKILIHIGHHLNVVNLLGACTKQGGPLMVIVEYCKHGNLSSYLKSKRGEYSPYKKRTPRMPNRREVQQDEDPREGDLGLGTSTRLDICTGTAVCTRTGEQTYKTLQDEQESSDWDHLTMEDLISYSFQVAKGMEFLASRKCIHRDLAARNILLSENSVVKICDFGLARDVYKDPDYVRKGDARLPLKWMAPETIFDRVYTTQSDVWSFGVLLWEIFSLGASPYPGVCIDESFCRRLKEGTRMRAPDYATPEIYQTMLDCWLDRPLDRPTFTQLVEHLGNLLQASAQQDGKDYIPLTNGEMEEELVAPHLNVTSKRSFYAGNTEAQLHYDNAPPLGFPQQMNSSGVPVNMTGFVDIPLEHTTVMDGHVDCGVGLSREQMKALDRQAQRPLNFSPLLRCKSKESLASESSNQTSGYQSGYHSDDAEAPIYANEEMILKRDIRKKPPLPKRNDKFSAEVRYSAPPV
In short: (§5)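 FLK-1:EGFP transgenic zebrafish embryos, 10 per well, exposed at 28.5 °C from 15 to 31 hpf to compound in fish water at 1.25, 2.5 or 5 μM (diluted from a 10 mmol/L DMSO stock); 0.3% DMSO as vehicle control. Embryos were imaged at 33 hpf, and ISVs above the yolk extension were scored for length. n = 11, mean ± SD, ANOVA.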

[15] = target: Vascular endothelial growth factor receptor 2 (Danio rerio, UniProt Q5GIT4); test: as §4; in short: as §5
Vascular endothelial growth factor receptor 2 (Danio rerio, UniProt Q5GIT4), sequence (Q5GIT4 whole entry): as above

[16] = target: Vascular endothelial growth factor receptor 2 (Homo sapiens, UniProt P35968); test: Inhibition of VEGFR2 (unknown origin)

## O=C(Nc1ccc(Oc2ncnc3[nH]ncc23)cc1)Nc1ccc(Cl)c(C(F)(F)F)c1
Mus musculus
  inhibition: Active
MV4-11 [1]
  Activity: tde
MV4-11 [2]
  TGI: Active
MV4-11 [3]
  Activity: Active
MV4-11 [4]
  Activity: Active
MV4-11 [5]
  Activity: 4.15%
MV4-11 [6]
  Activity: 25.8%
DU-145
  IC50: > 10 µM
U-266
  IC50: > 10 µM
Bel-7402
  IC50: > 10 µM
TT
  IC50: 3.42 µM
MCF7
  IC50: > 10 µM
MDA-MB-468
  IC50: 6.68 µM
Jurkat
  IC50: 8.72 µM
[7]
  IC50: > 10 µM
[8]
  IC50: > 10 µM
Aurora kinase B
  IC50: > 10 µM
Aurora kinase A
  IC50: > 10 µM
[9]
  IC50: > 10 µM
[10]
  IC50: > 10 µM
[11]
  IC50: > 10 µM
[12]
  IC50: 0.408 µM
[13]
  IC50: 0.223 µM
[14]
  inhibition: Dose-dependent effect
[15]
  IC50: 2.5 µM
[16]
  IC50: 0.012 µM
